Results: ChEMBL document CHEMBL1129449 (J Med Chem, 1996)

How the values were obtained:
[1] = molecular target: D(2) dopamine receptor (Rattus norvegicus, UniProt P61169); assay: Binding affinity at Dopamine receptor D2 in rat neostriatum frozen sections by [3H]-spiperone displacement.
[2] = molecular target: D(1A) dopamine receptor (Rattus norvegicus, UniProt P18901); assay: Binding affinity at Dopamine receptor D1 in rat neostriatum by [3H]-SCH- 23390 displacement.; assay type: tissue-based, Striatum
Method in brief: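 Tissue: sections of neostriatum from male Sprague–Dawley rats (250–300 g). Test substances dissolved in distilled water. Values are mean ± SEM of five to seven independent experiments, each run in triplicate.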

Sequence of D(2) dopamine receptor (P61169 whole entry): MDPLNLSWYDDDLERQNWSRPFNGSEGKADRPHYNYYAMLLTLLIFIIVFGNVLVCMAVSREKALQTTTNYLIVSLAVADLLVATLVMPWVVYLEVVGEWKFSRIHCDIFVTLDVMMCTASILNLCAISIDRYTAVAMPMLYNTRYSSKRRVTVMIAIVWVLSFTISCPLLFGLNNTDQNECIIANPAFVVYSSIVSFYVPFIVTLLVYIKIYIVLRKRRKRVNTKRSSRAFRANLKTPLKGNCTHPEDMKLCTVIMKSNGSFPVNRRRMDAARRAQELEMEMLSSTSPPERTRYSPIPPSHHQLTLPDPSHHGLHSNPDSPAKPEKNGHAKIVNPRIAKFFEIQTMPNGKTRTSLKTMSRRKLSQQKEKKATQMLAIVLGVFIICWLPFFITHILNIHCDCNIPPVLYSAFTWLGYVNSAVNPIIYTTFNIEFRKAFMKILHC
Sequence of D(1A) dopamine receptor (P18901 whole entry): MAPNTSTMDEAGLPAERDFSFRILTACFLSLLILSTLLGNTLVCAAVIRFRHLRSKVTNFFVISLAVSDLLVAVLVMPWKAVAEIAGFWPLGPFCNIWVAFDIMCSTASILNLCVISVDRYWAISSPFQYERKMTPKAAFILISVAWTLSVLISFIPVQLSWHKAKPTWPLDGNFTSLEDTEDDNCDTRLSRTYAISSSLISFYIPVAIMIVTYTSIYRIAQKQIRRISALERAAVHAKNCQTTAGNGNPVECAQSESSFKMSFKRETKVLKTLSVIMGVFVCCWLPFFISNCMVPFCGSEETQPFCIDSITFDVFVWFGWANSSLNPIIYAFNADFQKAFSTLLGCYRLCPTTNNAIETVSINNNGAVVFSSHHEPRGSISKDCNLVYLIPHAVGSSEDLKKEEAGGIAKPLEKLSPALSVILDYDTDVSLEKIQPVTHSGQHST

C[C@@]1(c2ccccc2)c2cc(O)c(O)cc2C[C@@]1(C)N
Ki [1]: > 1000 nM
Ki [2]: 5.5 nM

N[C@@H]1Cc2ccc(O)cc2[C@H]1c1ccccc1 (stereo in doubt; (+)-14a)
Ki [1]: 0.59 nM
Ki [2]: 2.5 nM

N[C@@H]1Cc2cc(O)ccc2[C@H]1c1ccccc1 (stereo in doubt; (+)-14b)
Ki [1]: > 1000 nM
Ki [2]: 1.87 nM

CCCN(CCC)[C@@H]1Cc2ccc(O)cc2[C@H]1c1ccccc1 (stereo in doubt; (+)-15a)
Ki [1]: 51.5 nM
Ki [2]: 28.5 nM

CCCN(CCC)[C@@H]1Cc2cc(O)ccc2[C@H]1c1ccccc1 (stereo in doubt; (+)-15b)
Ki [1]: > 1000 nM
Ki [2]: 1.4 nM

C=CCN(C)[C@@H]1Cc2ccc(O)cc2[C@H]1c1ccccc1 (stereo in doubt; (+)-16a)
Ki [1]: 37.5 nM
Ki [2]: 3 nM

C=CCN(C)[C@@H]1Cc2cc(O)ccc2[C@H]1c1ccccc1 (stereo in doubt; (+)-16b)
Ki [1]: > 1000 nM
Ki [2]: > 1000 nM

CCCN(C)[C@@H]1Cc2ccc(O)cc2[C@H]1c1ccccc1 (stereo in doubt; (+)-17a)
Ki [1]: 0.3 nM
Ki [2]: 0.9 nM

CCCN(C)[C@@H]1Cc2cc(O)ccc2[C@H]1c1ccccc1 (stereo in doubt; (+)-17b)
Ki [1]: > 1000 nM
Ki [2]: > 1000 nM

N[C@@H]1Cc2ccc(O)cc2[C@H]1c1ccccc1 (stereo in doubt; (-)-14a)
Ki [1]: 0.89 nM
Ki [2]: 34.5 nM

N[C@@H]1Cc2cc(O)ccc2[C@H]1c1ccccc1 (stereo in doubt; (-)-14b)
Ki [1]: > 1000 nM
Ki [2]: 18.7 nM

CCCN(CCC)[C@@H]1Cc2ccc(O)cc2[C@H]1c1ccccc1 (stereo in doubt; (-)-15a)
Ki [1]: 0.84 nM
Ki [2]: 26.4 nM

CCCN(CCC)[C@@H]1Cc2cc(O)ccc2[C@H]1c1ccccc1 (stereo in doubt; (-)-15b)
Ki [1]: > 1000 nM
Ki [2]: 1.76 nM

C=CCN(C)[C@@H]1Cc2ccc(O)cc2[C@H]1c1ccccc1 (stereo in doubt; (-)-16a)
Ki [1]: 0.43 nM
Ki [2]: 0.79 nM

C=CCN(C)[C@@H]1Cc2cc(O)ccc2[C@H]1c1ccccc1 (stereo in doubt; (-)-16b)
Ki [1]: > 1000 nM
Ki [2]: > 1000 nM

CCCN(C)[C@@H]1Cc2ccc(O)cc2[C@H]1c1ccccc1 (stereo in doubt; (-)-17a)
Ki [1]: 0.34 nM
Ki [2]: 0.88 nM

CCCN(C)[C@@H]1Cc2cc(O)ccc2[C@H]1c1ccccc1 (stereo in doubt; (-)-17b)
Ki [1]: > 1000 nM
Ki [2]: > 1000 nM
